Screening results deposited in PubChem by several laboratories.
Hck-Nef inh: blocks Nef-activated human Hck kinase; P08631; hit rate 0.68% among 220,000; Recombinant Hck-YEEI plus Nef, Z-Lyte FRET kinase assay; inhibition, % at 20 µM; AID 463187;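 active = Hck-Nef kinase inhibition above about 50%, limit read from the data; inactive = inhibition below that limit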;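 also: 0% = DMSO with Hck plus Nef and 100% = Hck alone without Nef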
p47phox inh: inhibitors of human p47phox binding; P14598; p47phox/p22phox peptide binding, fluorescence polarization, 2 h; AID 1274; inhibition, % at 24.7 µM; hit rate 0.53% among 220,000;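 active = inhibition above about 30%, limit read from the data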;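 also: 0% = p47phox with labelled peptide and 100% = labelled peptide alone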
Target sequence (P14598 whole entry, looked up): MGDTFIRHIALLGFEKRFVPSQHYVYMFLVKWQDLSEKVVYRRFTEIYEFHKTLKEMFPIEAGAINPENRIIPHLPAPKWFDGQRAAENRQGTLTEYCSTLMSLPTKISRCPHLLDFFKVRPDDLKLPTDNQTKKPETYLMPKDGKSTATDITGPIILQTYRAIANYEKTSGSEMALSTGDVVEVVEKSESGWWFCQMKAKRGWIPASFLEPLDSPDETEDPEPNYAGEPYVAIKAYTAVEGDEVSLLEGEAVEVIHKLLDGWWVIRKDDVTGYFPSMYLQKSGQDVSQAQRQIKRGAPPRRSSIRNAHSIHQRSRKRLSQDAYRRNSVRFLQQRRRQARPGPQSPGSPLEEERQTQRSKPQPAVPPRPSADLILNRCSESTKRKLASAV
Arbovirus anti: antivirals against arbovirus infection | hit rate 0.37% among 200,000 | inhibition, % at 10 µM | arbovirus infection cell-based antiviral screen; in the data active = inhibition above about 30%
WT yeast gro inh: growth inhibition of WT yeast, mitochondrial fusion screen | mitochondrial fusion phenotypic screen, WT strain | inhibition, % at 10 µM | hit rate 2.1% among 190,000 | AID 1362; in the data active = inhibition above about 58%; tested in S. cerevisiae
RAM inhibit: blocks the yeast RAM network. hit rate 1.8% among 190,000. S. cerevisiae dse1pr::URA3 reporter, 5-FOA growth OD615, 2 d; analog-sensitive cbk1-as2 kinase mutant strain. inhibition, % at 50 µM;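 active = inhibition above a set limit, 3 SD over mean compound inhibition, cut at about 8.4% in these data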;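 also: 0% = DMSO-only wells with no growth and 100% = 10 µM 1-NA-PP1 full growth; inhibition rescues growth on 5-FOA so higher OD means more RAM inhibition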
Calb biofilm kill: mixtures killing C. albicans biofilm; C. albicans biofilm persisters + clotrimazole, fluorescence viability; primary screen in compound mixtures of four per well; AID 1242; inhibition, % at 7.6 µM; hit rate 0.02% among 120,000;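 active = inhibition above 30.3% in the primary screen of four-compound pools, then above 30% when the compound was retested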;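 also: compounds exposed to preformed 24 h biofilms for 48 h; 0% = untreated biofilm control and 100% = clotrimazole plus chlorhexidine kill blank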
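Assay system: C. albicans biofilms / Medium: RPMI/MOPS medium, pH 7.0 / Schedule: biofilm formation 24 h, compound exposure 48 h, 37 °C / Measured by: Alamar Blue fluorescence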
The depositor's hits bear a star; x = no result shown; + = active, no number. In the library only some 4.6% were active in any assay of this set; here they are far more common.

SMILES	Hck-Nef inh	p47phox inh	Arbovirus anti	WT yeast gro inh	RAM inhibit	Calb biofilm kill
COc1cc(/C=N/n2cc(-c3ccccc3)[nH]c2=S)cc(OC)c1O	-71	-26	x	x	x	8
Cc1nnc(SCC(=O)N2c3ccccc3C(C)(c3ccccc3)CC2(C)C)s1 (stereo not given)	5	-4	3	40	1	14
CCc1cccc(CC)c1NC(=S)NCCc1c(C)[nH]c2ccc(C)cc12	-5	1	-35	78*	7	12
O=C(Nc1ccc(N2CCOCC2)c(Cl)c1)c1ccccc1F	3	-1	-9	5	0	x
COc1ccccc1NC(=S)NC1CCCCCC1	0	-11	9	59*	0	17
O=C1ON=C(c2cccc([N+](=O)[O-])c2)/C1=C/c1ccc(O)cc1	24	14	16	-2	-1	18
COc1ccc(C2CC(=O)c3cnc(Nc4cc(C)cc(C)c4)nc3C2)cc1 (stereo not given)	2	-23	5	69*	6	x
CCOC(=O)CSc1c(-c2cccs2)[nH]c2ccccc12	5	-21	-16	64*	4	9
CC(C)OC(=O)C(C)Nc1ccc(F)c(Cl)c1 (stereo not given)	21	-2	x	x	x	19
COc1ccc(NC(=O)COC(=O)c2c3c(nc4ccccc24)CCCC3)cc1	0	-11	-3	8	1	x
COc1ccc2c(c1)c1nc3ccccc3nc1n2Cc1ccc(OC)c(OC)c1	3	-24	33*	1	0	11
O=C(O)Cc1c(C(=O)O)[nH]c2ccc(C(=O)O)cc12	22	-10	x	x	x	25
O=C(/C=C/c1ccco1)Nc1cc(Cl)ccc1C(=O)O	11	-4	42*	-14	-1	17
Cc1nn(CCC#N)c2nc(-c3ccccc3)cc(C(F)(F)F)c12	1	-12	-3	-19	3	x
Cc1nc2cc3ccccc3cc2c(=O)[nH]1	15	-6	-6	11	-1	x
COc1ccc2[nH]c(=O)c(CN(Cc3ccco3)Cc3nnnn3Cc3ccccc3)cc2c1	1	-5	2	21	9.7*	x
Cn1nc(C(=O)Nc2c(-c3ccccc3)nc3sccn23)c2ccccc2c1=O	2	-11	-12	1	9.2*	x
C=CCc1cc(C(=O)N2CCCCC2)ccc1O	3	-14	10	10	2	x
COc1ccccc1N(C)S(=O)(=O)c1ccc(Cl)c(C(=O)OCc2c(C)noc2C)c1	-6	-7	12	20	11*	17
CCCCC(=O)NC(=S)Nc1cccc(NC(=O)c2ccccc2)c1	-1	-10	-4	7	6	-3
CCOc1cccc(C(=O)NC(=S)Nc2ccc(N3CCCC3)cc2)c1	0	1	-6	31	11*	x
COc1ccc(C2CC(c3ccccc3)=NN2C(=O)CSc2ncccn2)cc1 (stereo not given)	1	-7	-13	-2	11*	13
CS(=O)(=O)N(CC(=O)NCCSCc1cccc(Cl)c1)c1ccc2c(c1)OCO2	-8	-20	-6	-21	0	x
COc1ccccc1-c1nc2cc3ccccc3cc2nc1-c1ccccc1	2	-16	9	52	11*	19
CCc1ccc(OCCNC(=O)c2ccccc2SCc2ccccc2)cc1	1	-1	-9	37	8.8*	x
SMILES	Hck-Nef inh	p47phox inh	Arbovirus anti	WT yeast gro inh	RAM inhibit	Calb biofilm kill
C=CC[n+]1c(-c2ccc(Cl)cc2Cl)csc1Nc1ccc(NC(C)=O)cc1	-5	-9	-30	86*	-1	15
CC(=O)NCCn1c(SCc2cc(=O)n3cc(Cl)ccc3n2)nc2ccccc2c1=O	0	-3	2	-14	11*	x
NC(=O)c1cc2cc([N+](=O)[O-])ccc2oc1=O	-18	-5	1	-3	0	15
OCCNc1nc2ccc(Cl)cc2[nH]1	4	-4	3	0	1	x
Cc1ccc2nc(SCC(=O)NCc3ccco3)c(C#N)cc2c1	3	33*	-1	9	2	x
CN1CCN(C2=Cc3ccccc3Sc3cc(F)ccc32)CC1	9	-1	-35	94*	2	7
CCCSc1nc(N2CCCC2)c2c(c1C#N)CC(C)(C)OC2	-9	-2	0	9	8.5*	x
Cc1nn(-c2ccc(F)cc2)c(Cl)c1/C=C1\C(=O)Nc2ccccc21	3	-14	-4	50	8.6*	10
COc1ccc(Br)cc1CNC(=O)Nc1cccs1	-1	98*	-6	-4	2	x
CC1CCCN(C(=S)Nc2ccc(F)cc2)C1 (stereo not given)	4	-11	4	9	0	12
CCO/C([O-])=N/c1sn[n+](C)c1C	17	6	x	x	x	3
Fc1cccc(-c2cc3nc4c(c(NCc5ccco5)n3n2)CCCC4)c1	0	-10	5	83*	-2	x
COc1ccccc1N1CCN(C(=O)c2cnn3cccnc23)CC1	0	-8	-5	-6	0	x
CCN(CC)C(=O)CSc1nc2ccccc2c(=O)n1CCC(=O)NCc1ccc(F)cc1	1	-8	-2	-22	-1	x
Cc1nn(CCCC(=O)Nc2cc(Oc3ccccc3)cc([N+](=O)[O-])c2)c(C)c1[N+](=O)[O-]	1	-9	-11	19	6	11
CCCCS(=O)(=O)/C=C\C1C2C=CC(C2)C1S(=O)(=O)CCCC (stereo not given)	1	0	11	-5	1	x
Cc1ccc(O)c(C(=O)c2cc(C#N)c3nc4ccccc4n3c2)c1	-9	-30	3	5	8	13
COc1c(Cl)cc(Cl)cc1/C=C/C(=O)c1ccc(NC(=O)c2cccs2)cc1	8	-20	-44	24	1	22
CCCc1cc(=O)c2ccc(OC/C(C)=N/O)cc2o1	0	0	x	x	x	5
CC(C)(C)c1ccc(C(=O)NN2C(=O)CSC2=S)cc1	8	-49	x	x	x	9
COc1ccc(-c2nc(N)nc(C)c2Oc2ccccc2Br)c(O)c1	0	-36	-47	83*	1	x
CN1CCN(c2ccc(CNS(=O)(=O)c3ccc(Cl)cc3)cc2)CC1	7	-7	x	x	x	20
